Results reported in article PMC6626684 (Biochemical and biophysical research communications, 2019).

Experiments:
[1] = target: WT mTRPV1 (Mus musculus, UniProt Q704Y3); experiment: Live-cell calcium fluorescence imaging; format: cell-based
[2] = psychophysical tests; cited from earlier work
[3] = target: mTRPV1 E571A (Mus musculus, UniProt Q704Y3, E571A); experiment: Live-cell calcium fluorescence imaging; format: cell-based
[4] = target: TRPV1 T671V (Mus musculus, UniProt Q704Y3, T671V); experiment: Single-channel inside-out patch-clamp recording, T671V mutant; format: cell-based
[5] = target: T1, WT TRPV1 (Mus musculus, UniProt Q704Y3); experiment: Single-channel inside-out patch-clamp recording, WT channel; format: cell-based; settings: for Hill slope factor: electrophysiology
[6] = target: TRPV1 E571A (Mus musculus, UniProt Q704Y3, E571A); experiment: Single-channel inside-out patch-clamp recording, E571A mutant; format: cell-based; settings: for Hill slope factor: electrophysiology, E571A
[7] = target: T2, TRPV1 T671S (Mus musculus, UniProt Q704Y3, T671S); settings: capsaicin stimulation; cited from earlier work
[8] = target: TRPV1 T551V (Mus musculus, UniProt Q704Y3, T551V); experiment: Single-channel inside-out patch-clamp recording, T551V mutant; format: cell-based; settings: for Hill slope factor: electrophysiology; for Hill slope factor / open probability: T551V
[9] = target: mTRPV1 T551V (Mus musculus, UniProt Q704Y3, T551V); experiment: Live-cell calcium fluorescence imaging; format: cell-based; settings: for Hill slope factor: calcium imaging, T551V
[10] = target: T1, WT TRPV1; settings: mTRPV1; cited from earlier work
[11] = target: T2, TRPV1 T671S; experiment: Single-channel inside-out patch-clamp recording, T671S mutant; format: cell-based; settings: most piperine concentrations tested
In short: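 HEK293 cells transiently transfected (Lipofectamine 2000) with eYFP-fused mouse TRPV1 mutant, used 1–2 days later. Inside-out patches held at 0 mV for 50 ms, stepped to +80 mV for 1 s. Symmetrical 130 mM NaCl, 0.2 mM EDTA, 3 mM HEPES pH 7.2, no Ca2+, 25°C. Filtered at 2.25 kHz, sampled at 10 kHz. Po from Gaussian fits to all-point histograms; patches with >2 channels discarded. Repeated-measures two-way ANOVA.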

[12] = test system: non-transfected HEK293 cells; experiment: Calcium imaging control in non-transfected cells; format: cell-based

mTRPV1 E571A, sequence (Q704Y3 whole entry E571A): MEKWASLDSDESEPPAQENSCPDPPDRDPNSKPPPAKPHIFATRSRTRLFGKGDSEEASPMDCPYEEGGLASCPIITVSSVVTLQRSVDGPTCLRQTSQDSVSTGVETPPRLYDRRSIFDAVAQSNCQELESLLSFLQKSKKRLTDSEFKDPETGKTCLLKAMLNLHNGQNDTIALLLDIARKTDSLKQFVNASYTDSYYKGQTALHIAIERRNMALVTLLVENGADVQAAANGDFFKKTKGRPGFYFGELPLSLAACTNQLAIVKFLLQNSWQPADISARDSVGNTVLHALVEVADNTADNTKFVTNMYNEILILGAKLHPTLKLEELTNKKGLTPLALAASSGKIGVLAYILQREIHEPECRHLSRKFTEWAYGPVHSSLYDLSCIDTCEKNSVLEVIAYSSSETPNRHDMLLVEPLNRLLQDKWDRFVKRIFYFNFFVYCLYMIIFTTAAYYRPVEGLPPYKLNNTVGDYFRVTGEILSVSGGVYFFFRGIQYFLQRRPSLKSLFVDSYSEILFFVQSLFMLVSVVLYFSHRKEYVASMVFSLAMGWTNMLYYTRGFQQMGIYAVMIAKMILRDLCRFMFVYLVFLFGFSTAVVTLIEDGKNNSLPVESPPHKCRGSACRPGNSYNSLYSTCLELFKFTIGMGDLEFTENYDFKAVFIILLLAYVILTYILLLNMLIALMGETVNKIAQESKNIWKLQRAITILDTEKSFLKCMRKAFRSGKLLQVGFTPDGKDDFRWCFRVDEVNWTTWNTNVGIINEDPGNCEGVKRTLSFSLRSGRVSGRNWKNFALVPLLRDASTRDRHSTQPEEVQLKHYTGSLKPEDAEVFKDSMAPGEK
TRPV1 E571A, sequence (Q704Y3 whole entry E571A): as above
TRPV1 T551V, sequence (Q704Y3 whole entry T551V): as the sequence (Q704Y3 whole entry E571A) above, with T551V, A571E counted along it
mTRPV1 T551V, sequence (Q704Y3 whole entry T551V): as the sequence (Q704Y3 whole entry E571A) above, with T551V, A571E counted along it
T1 sequence (Q704Y3 whole entry): as the sequence (Q704Y3 whole entry E571A) above, with A571E counted along it
WT mTRPV1, sequence (Q704Y3 whole entry): as the sequence (Q704Y3 whole entry E571A) above, with A571E counted along it
T2 sequence (Q704Y3 whole entry T671S): as the sequence (Q704Y3 whole entry E571A) above, with A571E, T671S counted along it
TRPV1 T671V, sequence (Q704Y3 whole entry T671V): as the sequence (Q704Y3 whole entry E571A) above, with A571E, T671V counted along it

Structure (SMILES): Oc1cc2c(cc1O)CN(C(=S)NCCc1ccc(Cl)cc1)CCC2 [CZP, capsazepine]
- inhibition of fluorescence intensity increase induced by 10 μM piperine ([1]; 10 μM CZP with 10 μM piperine, calcium imaging): almost completely inhibited

Structure (SMILES): COc1cc(CNC(=O)CCCC/C=C/C(C)C)ccc1O [capsaicin]
- relative pungency-taste threshold [2]: 0.6 µM
- EC50 [3]: 1 ± 0.04 µM
- Hill slope factor ([3]; calcium imaging, E571A): 3.0
- currents from the same patches ([4]; capsaicin (10 μM)): robust currents
- Hill slope factor ([5]; WT): 1.9
- EC50 [6]: 1.3 ± 0.03 µM
- Hill slope factor [6]: 3.0
- channel activity of T671S when stimulated [7]: wildtype-like activities
- EC50 [1]: 0.1 ± 0.002 µM
- Hill slope factor ([1]; calcium imaging, WT): 1.9
- EC50 [8]: 1.4 ± 0.03 µM
- Hill slope factor [8]: 3.3
- EC50 [9]: 1 ± 0.02 µM
- Hill slope factor [9]: 3.3
- maximum open probability [10]: above 90%

Structure (SMILES): O=C(/C=C/C=C/c1ccc2c(c1)OCO2)N1CCCCC1 [piperine, Piperine]
- perceived pungency level, times lower than capsaicin [2]: 10-to-100 times
- relative pungency-taste threshold [2]: 10.5 µM
- EC50 [3]: 3.5 ± 0.5 µM
- fluorescence signal at 30 μM ([3]; 30 μM piperine, E571A expressing cells): decreased substantially
- Hill slope factor ([3]; calcium imaging, E571A): 2.2
- efficacy ([3]; calcium imaging, E571A, normalized to 10 μM capsaicin response): 77.1 ± 7.3%
- channel activity ([4]; 30 μM piperine): no channel activity
- EC50 [5]: 252 ± 38.1 µM
- open probability (Po) ([5]; 30 μM piperine, WT): 10%
- maximal Po predicted by extrapolation ([5]; WT, extrapolation of Hill fit): about 36%
- Hill slope factor ([5]; WT): 2.2
- EC50 [6]: 277 ± 36.5 µM
- Hill slope factor [6]: 0.7
- Emax ([6]; read-out: maximum activation open probability (estimated)): 22%
- open probability compared with wildtype channels [11]: significantly lower
- EC50 [1]: 3.3 ± 0.7 µM
- fluorescence intensity of the cells at 30 μM ([1]; 30 μM piperine, WT, consistent with channel desensitization): decreased
- Hill slope factor ([1]; calcium imaging, WT): 2.2
- efficacy ([1]; calcium imaging, WT, normalized to 10 μM capsaicin response): 82.7 ± 5.7%
- non-specific effects in untransfected cells [12]: no detectable non-specific effects
- EC50 [8]: 93.5 ± 15.1 µM
- open probability ([8]; 10 μM piperine): 12.3 ± 2.2%
- open probability ([8]; 30 μM piperine): 25.8 ± 5.1%
- Hill slope factor [8]: 0.9
- EC50 [9]: 5.1 ± 0.7 µM
- fluorescence signal at 30 μM ([9]; 30 μM piperine, T551V expressing cells): decreased substantially
- Hill slope factor [9]: 1.3
